High-throughput results: PubChem BioAssay, Broad Institute
SR-BI HDL uptake: inhibitors of SR-BI mediated HDL lipid uptake, primary screen, ldlA[mSR-BI] cells, fluorescence, single point. actives 0.96% (n = 320,000). ldlA[mSR-BI] CHO cells, DiI-HDL uptake fluorescence, 3 h. AID 488896, 2010. Scavenger receptor class B member 1 (Mus musculus), Q61009. inhibition, % at 12.5 µM;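 active means mean replicate inhibition of at least 70% and a set share of replicates each scoring 70 or more; inconclusive means meets just one of the two criteria; inactive means fails both criteria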;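 further: 0% = median of neutral control wells and 100% = median of positive control wells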
Target sequence (Q61009 whole entry, looked up): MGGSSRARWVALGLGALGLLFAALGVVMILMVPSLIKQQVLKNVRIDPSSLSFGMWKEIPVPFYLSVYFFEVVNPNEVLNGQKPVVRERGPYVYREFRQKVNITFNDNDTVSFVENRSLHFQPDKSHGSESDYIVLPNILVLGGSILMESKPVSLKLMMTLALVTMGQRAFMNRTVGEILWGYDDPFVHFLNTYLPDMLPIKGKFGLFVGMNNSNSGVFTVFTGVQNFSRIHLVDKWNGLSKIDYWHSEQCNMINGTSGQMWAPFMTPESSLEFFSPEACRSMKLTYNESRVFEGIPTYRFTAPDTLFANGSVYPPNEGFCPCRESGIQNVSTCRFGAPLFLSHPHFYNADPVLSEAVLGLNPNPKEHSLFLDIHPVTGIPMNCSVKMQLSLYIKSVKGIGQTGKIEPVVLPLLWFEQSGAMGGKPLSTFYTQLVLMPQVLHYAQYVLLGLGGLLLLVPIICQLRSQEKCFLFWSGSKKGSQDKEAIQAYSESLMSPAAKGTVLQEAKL
PglD inh: C. jejuni PglD acetyltransferase inhibitors, primary screen, biochemical, DTNB colorimetric, single point. purified PglD enzyme, DTNB colorimetric CoA detection. actives 0.098% (n = 360,000). inhibition, % at 12.5 µM. UDP-N-acetylbacillosamine N-acetyltransferase PglD (Campylobacter jejuni); in the data active means inhibition above about 16%, passing the limit was not always enough; inconclusive means no clear call, values can overlap the other calls
SR-BI uptake up: activators of SR-BI mediated DiI-HDL uptake, primary screen, ldlA[mSR-BI] CHO cells, DiI fluorescence | 3 h; 100 = double the neutral-control signal | activation, % at 12.5 µM | actives 0.096% (n = 320,000);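 active means mean replicate activation of at least 60% and every replicate at or above 60%; inconclusive means mean or all-replicate condition met, but not both; inactive means mean below 60% and not all replicates reaching 60%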;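 further: 0% = median plate neutral-control signal and 100% = twice that signal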
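System: CHO ldlA[mSR-BI] cells / Medium: HEPES-buffered (25 mM, pH 7.4) F12 plus 0.5% BSA / Probe or stimulus: labelled HDL, 10 µg/mL / Doses: single compound concentration, delivered by pin transfer / Schedule: 3 h, 37 °C / Measured by: DiI fluorescence, bottom read / Measure: cell-associated DiI fluorescence as measure of HDL uptake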
Rtt109 Vps75: inhibitors of C. albicans Rtt109/Vps75 HAT, primary screen, biochemical, ThioGlo CoA-SH fluorescence, plate reader | Histone acetyltransferase RTT109 (Candida albicans (strain SC5314 / ATCC MYA-2876)), … | purified Rtt109/Vps75, 4 h | inhibition, % at 34.9 µM | actives 0.16% (n = 330,000);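 active means inhibition of at least 50% in every replicate; inconclusive means best replicate reaches 50% inhibition but some replicates fall short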
Env fusion inh: inhibitors of HIV-1 Env-driven cell-cell fusion, primary screen, HeLa-JRFL effector, CEM21 target cells, luciferase | inhibition, % at 12.3 µM | actives 1.1% (n = 360,000);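 active means mean replicate inhibition score of at least 50 and every replicate individually at or above 50; inconclusive means only one of the two criteria met; inactive means mean below 50 and not all replicates reaching 50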;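 further: 0% = plate neutral controls and 100% = maraviroc near 300 nM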
N-glyco inh: increase of ERlucT glycosylation luciferase signal, primary screen, N-linked glycosylation inhibitor project, D54 ERlucT cells, luminescence, set 2; D54 ERlucT glycosylation luciferase reporter, 24 h; percent of 100 nM tunicamycin response; reporter increase, % at 12.5 µM; actives 0.23% (n = 360,000); AID 588692, 2011;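 active means mean luciferase reporter signal, scaled so untreated is 0 and the glycosylation-blocking control 100, at or above a set limit in every replicate; inconclusive means mean reaches the limit but not every replicate does; inactive means mean below the limit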;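 further: luciferase carries N-glycosylation sites so blocking glycosylation raises the light; 0% = median of neutral control wells and 100% = median of 100 nM tunicamycin wells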
* hit, by the source's call; ! = not confirmed by another sample; [ ] = dose if it differs, or a comment. A selection: hits, their analogues and other compounds. The true share with any hit is near 1.9%.

Results for c1ccc(N2CCN(c3ncnc4scc(-c5cccs5)c34)CC2)cc1 ?
SR-BI HDL uptake: 64; PglD inh: 1; SR-BI uptake up: -64; Rtt109 Vps75: 14; Env fusion inh: 82*; N-glyco inh: -9

How did Cc1ccc2[nH]c(C)c(/C=N/Nc3nc4ccccc4s3)c2c1 do in these assays?
SR-BI HDL uptake: 122*; PglD inh: 3; SR-BI uptake up: -122; Rtt109 Vps75: 1; Env fusion inh: -32; N-glyco inh: -4

How did CN(C)CCCNC(=O)[C@H]1[C@H](CO)[C@H]2Cn3c(cccc3=O)[C@@H]1N2C(=O)Nc1cc(F)ccc1F do in these assays?
PglD inh: -5; Env fusion inh: 4[16.7 µM]

Results for Cc1cc(CN(C)C(=O)CC2C(=O)NCCN2Cc2c(F)cccc2Cl)n[nH]1 (centres undefined) ?
SR-BI HDL uptake: -10; SR-BI uptake up: 10; Rtt109 Vps75: 9; Env fusion inh: 65*; N-glyco inh: 1

What do the screens show for `CC(C)NC(=O)N1[C@H](CO)[C@@H]2c3ccccc3N(C(=O)c3ccc(F)cc3)C[C@@H]21`?
PglD inh: 0

What do the screens show for `C[C@@H]1CN([C@H](C)CO)C(=O)c2cc(NC(=O)Cc3ccccc3)ccc2O[C@@H](C)CCCCO[C@H]1CN(C)Cc1ccncc1`?
PglD inh: -4; Env fusion inh: 8[16.7 µM]

How did C[C@@H]1CN([C@H](C)CO)C(=O)Cc2cc(N(C)C)ccc2O[C@H]1CN(C)Cc1ccc(Oc2ccccc2)cc1 do in these assays?
PglD inh: -3; Env fusion inh: 53[16.7 µM]

How did CCCCc1c(-c2ccccc2OC)ncn1Cc1ccc(OC)cc1 do in these assays?
Env fusion inh: 61*

What do the screens show for `COc1cc(OC)c(OC)cc1CNc1cc(C)ccc1OC`?
SR-BI HDL uptake: 72*; PglD inh: 3; SR-BI uptake up: -72; Rtt109 Vps75: -3; N-glyco inh: 0

What do the screens show for `CCCCCCCCn1c(=O)c(C(=O)OCC)c(O)c2ccccc21`?
SR-BI HDL uptake: -11; SR-BI uptake up: 11; Rtt109 Vps75: -12; N-glyco inh: 3

Results for Cc1ccsc1/C=N/Nc1cccc(C(=O)O)c1 ?
SR-BI HDL uptake: -17; SR-BI uptake up: 17; Rtt109 Vps75: -4; Env fusion inh: 68*; N-glyco inh: -11

How did CN(C(=O)COC(=O)c1ccc(S(=O)(=O)N2CCOCC2)cc1)c1ccccc1 do in these assays?
SR-BI HDL uptake: -70; PglD inh: 1; SR-BI uptake up: 70*; Rtt109 Vps75: 1; Env fusion inh: -4; N-glyco inh: 0

Results for COc1cc2c(cc1OC)C(c1ccccc1)N(C(=O)c1ccccc1F)CC2 (centres undefined) ?
SR-BI HDL uptake: -7; PglD inh: 2; SR-BI uptake up: 7; Rtt109 Vps75: 1; Env fusion inh: 6; N-glyco inh: 37*

Results for CO[C@H]1CN(C)C(=O)c2cc(NS(=O)(=O)CC(F)(F)F)ccc2OC[C@@H](C)N(CC2CCCCC2)C[C@@H]1C ?
PglD inh: 4; Env fusion inh: -5[16.7 µM]

How did COc1ccc(C(=O)COC(=O)c2cc([N+](=O)[O-])ccc2N2CCOCC2)c(OC)c1 do in these assays?
SR-BI HDL uptake: inconclusive; PglD inh: 1; SR-BI uptake up: -70; Rtt109 Vps75: -3; Env fusion inh: 11; N-glyco inh: -3

How did COc1ccccc1C(=O)Nc1ccc2c(c1)OC[C@H](C)N(C(C)=O)C[C@@H](C)[C@H](OC)CN(C)C2=O do in these assays?
PglD inh: 4; Env fusion inh: 14[16.7 µM]

How did O=C(Nc1ccc(F)cc1)N1C[C@@H]2[C@H](c3ccccc31)[C@H](CO)N2C(=O)Cc1cccnc1 do in these assays?
PglD inh: -1

What do the screens show for `COc1cccc(Nc2nc(-c3sc(NC(=O)c4ccccc4)nc3C)cs2)c1`?
SR-BI HDL uptake: 70; PglD inh: -3; SR-BI uptake up: -70; Rtt109 Vps75: -6; Env fusion inh: 2; N-glyco inh: -7

Results for Cc1ccc(O)c(C(=O)C=Cc2ccccc2)c1 ?
SR-BI HDL uptake: 4; SR-BI uptake up: -4; Rtt109 Vps75: 0; Env fusion inh: -32; N-glyco inh: 30*

What do the screens show for `CN(C)C(=O)c1ccc(-c2ccc3c(c2)[C@H]2[C@H](CCN2C(=O)c2cnccn2)[C@@H](CO)N3)cc1`?
PglD inh: -3

What do the screens show for `COc1ccccc1NC(=O)N[C@@H]1CC[C@H](CCn2cc(-c3ccccc3OC)nn2)O[C@@H]1CO`?
PglD inh: -41; Env fusion inh: -30[16.7 µM]

What do the screens show for `CCCN(C)C[C@@H]1OCCCC[C@@H](C)Oc2ccc(NS(=O)(=O)c3ccccc3)cc2C(=O)N([C@H](C)CO)C[C@@H]1C`?
PglD inh: 0; Env fusion inh: 3[16.7 µM]

Results for CN1CCN(c2nc3c(c(=O)[nH]c(=O)n3C)n2Cc2ccc(Cl)cc2)CC1 ?
SR-BI HDL uptake: -15; PglD inh: -1; SR-BI uptake up: 15; Rtt109 Vps75: 67*; Env fusion inh: 11; N-glyco inh: 3

How did N#C[C@@H]1[C@H](c2ccc(-c3cccc(F)c3)cc2)[C@H](CO)N1C(=O)NC1CCCC1 do in these assays?
PglD inh: 0; Env fusion inh: 65*[16.7 µM]

How did CC(=O)c1sc(NC(=O)CCNC(=O)c2ccco2)nc1-c1ccccc1 do in these assays?
SR-BI HDL uptake: -14; PglD inh: -12; SR-BI uptake up: 14; Rtt109 Vps75: 8; Env fusion inh: 62*; N-glyco inh: 6

What do the screens show for `COCC#Cc1ccc2c(c1)O[C@@H](CN(C)Cc1ccccc1)[C@@H](C)CN([C@@H](C)CO)S2(=O)=O`?
PglD inh: 3; Env fusion inh: -19[16.7 µM]
